Source: PubChem (The Scripps Research Institute Molecular Screening Center)
TAAR1 antag – human TAAR1 antagonism; Q96RJ0; CHO RD-HGA16 TAAR1, Fluo-8 calcium fluorescence, antagonist; inhibition, % at 3 µM; actives 1.5% (n = 360,000); AID 624466;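 active means inhibition above a per-plate cutoff, the mean inhibition of test compounds on that plate plus 3 SD, cut at about 49% in these data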
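Material: RD-HGA16 CHO cells with stable hTAAR1 and Gα16; Dosing: single nominal final test compound concentration of 3 µM; Schedule: seeding 17-24 h prior, 75-min 37 °C, 30-min RT dye loading; Detection: kinetic Fluo-8 calcium fluorescence measurement; Measure: % inhibition from peak post-agonist over basal fluorescence ratio; Benchmarks: vehicle and agonist controls.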
OXTR ag – agonists of human oxytocin receptor. P30559. CHO-OTR cells, Fluo-8 calcium fluorescence; normalized: DMSO 0%, oxytocin 100%. activation, % at 3 µM. actives 0.32% (n = 320,000);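 active means activation above the mean of all tested compounds plus 3 SD, cutoff set per screening run, cut at about 20% in these data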;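 further: peak over basal fluorescence ratio from a 100 s FLIPR kinetic read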
Target sequence (P30559 whole entry, looked up): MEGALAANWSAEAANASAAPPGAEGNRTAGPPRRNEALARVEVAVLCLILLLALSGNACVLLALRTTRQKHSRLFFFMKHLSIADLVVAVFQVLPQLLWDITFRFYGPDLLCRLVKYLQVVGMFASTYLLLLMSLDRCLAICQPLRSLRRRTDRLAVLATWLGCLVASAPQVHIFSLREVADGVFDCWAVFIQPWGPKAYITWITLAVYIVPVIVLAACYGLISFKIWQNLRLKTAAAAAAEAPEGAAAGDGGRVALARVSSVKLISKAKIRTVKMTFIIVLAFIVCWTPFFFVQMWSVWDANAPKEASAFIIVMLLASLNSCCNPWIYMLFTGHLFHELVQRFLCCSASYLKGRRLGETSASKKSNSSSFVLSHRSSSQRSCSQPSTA
V1R ag counter – activates human V1a receptor in oxytocin agonist counter-screen; P37288; CHO-V1R cells, Fluo-8 calcium fluorescence, agonist mode; 0% DMSO, 100% 3 nM vasopressin; activation, % at 3 µM; actives 0.25% (n = 320,000); AID 2797;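 active means activation above the mean activation of all tested compounds plus 3 SD, per screening run, cut at about 20% in these data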;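 further: signal is peak over basal fluorescence ratio across a 100 second FLIPR read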
OXTR potentiator – potentiators of human oxytocin receptor; P30559; CHO-OTR cells, Fluo-8 calcium fluorescence, potentiator mode; 0% = oxytocin EC15, 100% = EC100; activation, % at 3 µM; actives 0.061% (n = 320,000); AID 2445;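 active means activation above that plate's cutoff, the mean activation of tested compounds plus 3 SD, cut at about 6.6% in these data, passing the limit was not always enough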
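Assay system: CHO-OTR cells, human receptor / Also added: oxytocin at about EC15, sub-maximal agonist stimulus / Dosing: single dose, 3.0 µM nominal final compound concentration / Incubation: 6 min pre-incubation, 100 s read / Technique: Fluo-8 calcium dye fluorescence / Read-out: % activation vs EC15 and EC100 oxytocin / Benchmarks: EC15 oxytocin low, 75 nM oxytocin high / Replicates: singlicate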
TAAR1 agonist – agonists of human TAAR1 | Q96RJ0 | CHO RD-HGA16 TAAR1, Fluo-8 calcium fluorescence; vehicle wells 0%, saturating PEA agonist 100% | activation, % at 3 µM | actives 0.99% (n = 360,000) | AID 624467;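 active means activation above the mean activation of all test compounds in the run plus 3 SD, cut at about 38% in these data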
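System: CHO RD-HGA16 cells carrying human TAAR1 plus Gα16; Incubation: 17-24 h seeding, 75 min 37 °C dye, 30 min RT; Measured by: Fluo-8 fluorescence, 5 s baseline then 140 s kinetic read; Control set: DMSO and PEA EC100; Replication: single well for each compound.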
TAAR1 ag confirm – human TAAR1 agonism, confirmed. shares compounds with TAAR1 agonist. CHO RD-HGA16 TAAR1, Fluo-8 calcium fluorescence; scaled: DMSO 0%, maximal phenethylamine 100%. activation, % at 3 µM. actives 82% (n = 2,400). AID 651783;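 active means activation above a cutoff set at the run's mean compound activation plus 3 SD, cut at about 39% in these data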
Ga16 ag counter – nonselective agonism, TAAR1 counter-screen; shares compounds with TAAR1 agonist; activation, % at 3 µM; CHO-Ga16 parental, Fluo-8 calcium fluorescence; normalized to maximal ATP response, DMSO zero; actives 50% (n = 2,400);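 active means activation above the run cutoff, the mean activation over all tested wells plus 3 SD, cut at about 12% in these data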
TAAR1 desens – TAAR1 response desensitization, agonist counter-screen; shares compounds with TAAR1 agonist; CHO RD-HGA16 hTAAR1, Fluo-8 calcium, beta-PEA response inhibition; inhibition, % at 3 µM; actives 46% (n = 2,400);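 active means inhibition above the run cutoff, the mean inhibition of all test compounds plus 3 SD, cut at about 49% in these data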;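 further: beta-PEA stimulus applied at its EC80; loss of beta-PEA calcium signal after compound pretreatment read as receptor desensitization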
Ga16 nonsel ant – nonselective Ga16 antagonist in TAAR1 agonist counter-screen; shares compounds with TAAR1 agonist; actives 39% (n = 2,400); AID 651952; CHO-Ga16 ATP-induced calcium, Fluo-8 fluorescence; inhibition, % at 3 µM;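 active means inhibition above the plate's mean compound inhibition plus 3 SD, computed per plate, cut at about 22% in these data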
A number is an active result; 0 = inactive; - = not tested or not shown. Rows were chosen to be rich in hits. Some 2.3% of all compounds tested hit in one or more screens of this group.

SMILES | TAAR1 antag | OXTR ag | V1R ag counter | OXTR potentiator | TAAR1 agonist | TAAR1 ag confirm | Ga16 ag counter | TAAR1 desens | Ga16 nonsel ant
CC(=O)Nc1cccc(C(=O)/C=C/c2ccc(N(C)C)cc2)c1 | 57.8 | 194.5 | 132.2 | 0 | 127.1 | 81.4 | 96.4 | 70.8 | 75.0
O=C(Cc1ccc([N+](=O)[O-])cc1)Oc1ccccc1 | 0 | - | - | - | 0 | - | - | - | -
O=C(Nc1ccc(Cl)cc1)Nc1ccc(N2CCOCC2)cc1 | 79.3 | 0 | 0 | 0 | 66.1 | 48.5 | 12.9 | 49.3 | 21.9
O=C1C(SCCO)=C(SCCO)C(=O)c2ccccc21 | 84.4 | 0 | 0 | 0 | 67.0 | 70.8 | 49.0 | 82.9 | 74.0
CCCCN1CC(=O)N2[C@H]3c4ccc(OC)cc4OC[C@@H]3[C@H](c3ccccc3)[C@]2(C)C1=O | 0 | 0 | 0 | 0 | 0 | - | - | - | -
CCOc1ccc(CC(=NCCc2ccccc2)C2=C(O)CC(C)(C)CC2=O)cc1OCC | 87 | 0 | 0 | 0 | 81 | 88 | 0 | 79 | 0
CCN(CC)c1ccc(/C=C(\C#N)c2ccccn2)cc1 | - | 0 | 0 | 0 | - | - | - | - | -
O=C(C[C@H]1C(=O)N(CCc2ccccc2)C[C@@H]1c1ccccc1)Nc1ccccc1 | 0 | - | - | - | 73 | 77 | 0 | 0 | 0
COc1ccc(Cn2nnnc2C(c2ccccc2)N2CCN(C3CCCC3)CC2)cc1 (centres undefined) | 0 | - | - | - | 0 | - | - | - | -
C=CCn1c(N)c(C(=O)Nc2ccc(C)cc2)sc1=S | 0 | 0 | 0 | 0 | 62 | 0 | 0 | 0 | 0
O=C(NCc1ccccc1Cl)C1CCN(S(=O)(=O)c2ccc(N3CCCC3=O)cc2)CC1 | 0 | 0 | 0 | 0 | 0 | - | - | - | -
O=C(CSc1ccc2c(c1)OCCO2)Nc1ncccc1O | 0 | 0 | 0 | 0 | 0 | - | - | - | -
CCCCC(C(=O)NC1CCCC1)N(C(=O)c1snc(C(N)=O)c1N)c1ccc(C)cc1 (centres undefined) | 0 | 0 | 0 | 0 | 0 | - | - | - | -
Cc1ccc(S(=O)(=O)n2nc(OC(=O)c3ccccc3C)cc2N)cc1 | 0 | 0 | 0 | 0 | 48 | 53 | 32 | 0 | 23
COc1cc(/C=N/Nc2ccnc(=O)[nH]2)ccc1O | 0 | - | - | - | 0 | - | - | - | -
CCCc1c(C(=O)N/N=C/c2cccs2)nnn1-c1nonc1N | 0 | 0 | 0 | 0 | 65 | 0 | 19 | 0 | 0
CCN(CC)c1ccc(S(=O)(=O)N2CCOCC2)cc1NC(=O)COC(=O)c1ccco1 | 0 | 0 | 0 | 0 | 0 | - | - | - | -
COc1ccccc1C(=O)NNC(=S)NC(=O)c1sc2ccccc2c1Cl | 80 | 49 | 34 | 0 | 145 | 140 | 118 | 106 | 94
Cc1cc(C)c2cc3c(N)c(C(=O)N4CCc5ccccc5C4)sc3nc2c1 | 0 | 0 | 0 | 0 | 78 | 56 | 12 | 0 | 39
Cc1cc(C(F)(F)F)c2c(N)c(C(=O)NC3CC3)sc2n1 | 0 | 0 | 0 | 0 | 0 | - | - | - | -
O=C(COC(=O)/C=C/c1cccs1)Nc1ccc(Cl)cc1F | 74 | 0 | 0 | 0 | 59 | 0 | 0 | 0 | 0
Cn1c(=O)c(N)c2c3c(c(Br)ccc31)C(=O)c1ccccc1-2 | 0 | 25 | 28 | 0 | 84 | 0 | 21 | 0 | 35
CN(C)c1ccc(S(=O)(=O)NCC(=O)NCc2ccccc2)cc1[N+](=O)[O-] | 0 | 0 | 0 | 0 | 79 | 0 | 0 | 0 | 0
Cc1ccc(-c2nc3c(Cl)cc(Cl)cc3c(=O)n2O)cc1 | 0 | 23 | 66 | 0 | 80 | 49 | 52 | 0 | 0
